Measurements from the RNAGym collection of RNA variant scans (doi:10.1038/s41586-018-0170-7).

B1: tRNA (parent)
chain: GUUCCGUUGGCGUAAUGGUAACGCGUCUCCCUCCUAAGGAGAAGACUGCGGGUUCGAGUCCCGUACGGAACG

Variants of: B1
Assay: yeast fitness, log relative to wild type (ln ratio); higher = fitter; tRNA-Arg(CCU), competitive growth, 37 C, 1 M NaCl
How it was run: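 A combinatorial tRNA-Arg(CCU) variant library was carried on a HIS3 centromeric plasmid in BY4742 lacking the chromosomal gene, from two independent transformations. Pools grew 4 generations in SC-HIS at 30 °C, then ~6.5 generations (~26.5 h) in SC-HIS 1M NaCl at 37 °C, with three outputs per input. Variants were counted by 125 bp paired-end Illumina sequencing. Fitness is ln of each genotype's generations (OD-scaled log2 output/input frequency, inverse-variance weighted across replicates) over the wild-type's.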

Variant | yeast fitness (ln)
G1A U2G C66A A70G C71U | -0.191
G1A U2G G6A C27U A43C C71U | -0.357
G1A U2G G6A A43C C66A A69G A70G C71U | -0.253
G1A U2G G6A C27U C66U A69G A70U C71U | -0.479
G1A U2G G6A A43C C46U A69G A70U | -0.0779
G1A U2G G6A A43C C46U A69G A70G | -0.292
G1A U2G C27U C46U C66U A69G A70G | -0.231
G1A U2G C27U C46U C66U A69G A70U | -0.265
G1A U2G G6A C27U A43C C66U A70G | -0.337
G1A U2G G6A C27U A43C C66U A70U | -0.236
G1A U2G C27U A43C C46U C66U A70G C71U | -0.318
G1A U2G G6A C46U A70G | -0.176
G1A U2G G6A C46U A70U | -0.143
G1A U2G C27U A43C C46U C66U | -0.231
G1A U2G G6A C27U A43C C46U A69G A70G C71U | -0.424
G1A U2G G6A C27U A69G A70U C71U | -0.526
G1A U2G G6A C27U A43C C46U C66U C71U | -0.29
G1A U2G C46U C66U C71U | -0.117
G1A U2G C27U C46U C66U A69G A70G C71U | -0.267
G1A U2G C27U A69G A70U C71U | -0.386
G1A U2G C27U A43C C46U C66U A70U | -0.214
G1A U2G C27U A43C C46U C66U A70G | -0.172
G1A U2G G6A A43C A69G C71U | -0.506
G1A U2G C46U C71U | -0.25

Variant | yeast fitness (ln)
G1A U2G G6A C27U A43C C66U A69G A70U C71U | -0.489
G1A U2G G6A C27U A43C A70G C71U | -0.344
G1A U2G C66U A69G A70U C71U | -0.435
G1A U2G C27U A43C C46U C66A A70U | -0.175
G1A U2G C27U A43C C46U C66A A70G | -0.178
G1A U2G G6A C27U A43C C66A A70U | -0.249
G1A U2G G6A C27U C66U A70U C71U | -0.164
G1A U2G G6A C27U A43C C46U C66U A69G A70G | -0.34
G1A U2G G6A C27U A43C C46U C66U A69G A70U | -0.436
G1A U2G C27U C46U | -0.0532
G1A U2G G6A C66U A70G C71U | -0.578
G1A U2G C46U C66U A69G A70U C71U | -0.321
G1A U2G C27U C46U C66A C71U | -0.0936
G1A U2G G6A C27U C66U A69G A70G | -0.431
G1A U2G G6A C27U C66U A69G A70U | -0.26
G1A U2G G6A C27U C46U C66A C71U | -0.179
G1A U2G G6A C27U C46U C66A A70U | -0.187
G1A U2G G6A A43C C46U C66A A70G C71U | -0.169
G1A U2G C27U C46U A69G A70G C71U | -0.292
G1A U2G G6A A43C C46U A70U | -0.165
G1A U2G G6A A43C C46U A70G | -0.163
G1A U2G G6A C27U A43C C46U C66A A69G C71U | -0.275
G1A U2G C46U C66U A69G C71U | -0.318
G1A U2G C66A A70U C71U | -0.146

Variant | yeast fitness (ln)
G1A U2G C27U C46U A69G A70G | -0.21
G1A U2G C27U C46U A69G A70U | -0.207
G1A U2G G6A C27U A43C A70G | -0.381
G1A U2G G6A C27U A43C A70U | -0.26
G1A U2G G6A A69G A70U | -0.153
G1A U2G G6A A69G A70G | -0.333
G1A U2G G6A C27U A70U C71U | -0.264
G1A U2G G6A A43C C46U C66A A70G | -0.26
G1A U2G G6A A43C C46U C66A A70U | -0.191
G1A U2G G6A C27U C46U C66U A70G | -0.194
G1A U2G G6A C27U C46U C66U A70U | -0.28
G1A U2G G6A A43C A70U C71U | -0.309
G1A U2G G6A C27U A43C C46U A70U C71U | -0.307
G1A U2G C27U A43C C46U C66A A70U C71U | -0.35
G1A U2G C46U A69G A70G C71U | -0.457
G1A U2G G6A A69G A70U C71U | -0.331
G1A U2G C27U C46U A70G | -0.144
G1A U2G C27U C46U A70U | -0.293
G1A U2G G6A C27U C66A A70U C71U | -0.457
G1A U2G G6A C27U C46U C66U A70U C71U | -0.0596
G1A U2G C27U A43C C66A A70U C71U | -0.499
G1A U2G C46U C66U A70G | -0.148
G1A U2G C46U C66U A70U | -0.0831
G1A U2G C46U A70U | -0.115

Variant | yeast fitness (ln)
G1A U2G C46U A70G | -0.103
G1A U2G G6A A43C C66U A70U C71U | -0.443
G1A U2G G6A C27U A43C C46U C66A A70U | -0.219
G1A U2G C46U C66A A70U C71U | -0.152
G1A U2G G6A C46U A69G C71U | -0.193
G1A U2G G6A C46U C66U A69G A70U C71U | -0.141
G1A U2G C27U C66U A69G A70U C71U | -0.511
G1A U2G G6A A43C A69G A70G | -0.238
G1A U2G G6A A43C C46U C66U A70G | -0.181
G1A U2G G6A A43C C46U C66U A70U | -0.306
G1A U2G G6A C27U A43C C66U A69G A70G C71U | -0.563
G1A U2G C46U C66U A70G C71U | -0.161
G1A U2G C27U C46U C66U A70G | -0.167
G1A U2G C27U C46U C66U A70U | -0.123
G1A U2G C27U A43C C66A A69G C71U | -0.297
G1A U2G G6A A43C C46U C66A A70U C71U | -0.282
G1A U2G G6A C27U A43C C66U A70U C71U | -0.536
G1A U2G C46U C66A A69G A70U | -0.0906
G1A U2G G6A C27U C66A A70U | -0.129
G1A U2G G6A C27U C66A A70G | -0.296
G1A U2G G6A C27U A43C C46U A69G A70U C71U | -0.443
G1A U2G G6A C66U A69G A70G | -0.282
G1A U2G G6A C66U A69G A70U | -0.334
G1A U2G G6A A43C C46U A69G C71U | -0.206

Variant | yeast fitness (ln)
G1A U2G C46U C66A A69G A70U C71U | -0.385
G1A U2G G6A C27U A43C C46U C66U A69G A70G C71U | -0.433
G1A U2G G6A C46U A69G A70U C71U | -0.259
G1A U2G G6A C66U A70G | -0.142
G1A U2G C27U C66U | -0.174
G1A U2G G6A C27U C46U C66U A69G A70U | -0.219
G1A U2G G6A C27U C46U C66U A69G A70G | -0.272
G1A U2G C27U A43C C46U C66U C71U | -0.277
G1A U2G C46U C66U A69G A70G C71U | -0.195
G1A U2G G6A C46U C66U A70U C71U | -0.00784
G1A U2G G6A A43C | -0.238
G1A U2G G6A A43C C46U A70G C71U | -0.202
G1A U2G G6A C66A A70U | -0.0697
G1A U2G G6A C27U A43C C46U C66U A70U C71U | -0.645
G1A U2G G6A C27U C46U C66A A70G C71U | -0.282
G1A U2G G6A C46U A69G A70G | -0.251
G1A U2G G6A C46U A69G A70U | -0.165
G1A U2G C66A C71U | -0.0937
G1A U2G C66A A69G A70G C71U | -0.235
G1A U2G G6A C27U A70U | -0.24
G1A U2G G6A C27U A70G | -0.339
G1A U2G G6A C27U C46U A70G C71U | -0.244
G1A U2G G6A C27U C46U C71U | -0.182
G1A U2G C27U C46U C66A A69G A70U C71U | -0.476

Variant | yeast fitness (ln)
G1A U2G C27U C66U A70U | -0.174
G1A U2G C27U C66U A70G | -0.194
G1A U2G G6A C27U A43C C46U A70G C71U | -0.405
G1A U2G G6A C27U C46U C66U A69G C71U | -0.332
G1A U2G C27U A43C C66U A70U C71U | -0.382
G1A U2G G6A C27U A43C C46U C66U A69G A70U C71U | -0.384
G1A U2G G6A A43C C46U C66U A69G A70U C71U | -0.425
G1A U2G G6A A43C C46U C66U A70G C71U | -0.266
G1A U2G C27U A70G C71U | -0.371
G1A U2G G6A A43C A70U | -0.216
G1A U2G G6A A43C A70G | -0.304
G1A U2G G6A C27U A43C C46U C66A C71U | -0.323
G1A U2G C46U A69G A70U | -0.238
G1A U2G C46U A69G A70G | -0.163
G1A U2G C27U A43C C46U C66U A69G A70U C71U | -0.5
G1A U2G C46U C66A A69G A70G C71U | -0.173
G1A U2G G6A C27U A43C C46U C66U A70G C71U | -0.286
G1A U2G G6A C27U C66U | -0.221
G1A U2G G6A A43C C46U C71U | -0.23
G1A U2G C27U A43C C46U C66A C71U | -0.254
G1A U2G G6A C46U C66U A69G C71U | -0.253
G1A U2G C66U C71U | -0.201
G1A U2G C27U C46U C66A A70G | -0.195
G1A U2G C27U C46U C66A A70U | -0.138

Variant | yeast fitness (ln)
G1A U2G G6A C27U C66A A69G A70G C71U | -0.353
G1A U2G G6A A43C C66A A70U | -0.216
G1A U2G C66U A70U C71U | -0.486
G1A U2G G6A A70U C71U | -0.0851
G1A U2G G6A C46U C66U C71U | -0.301
G1A U2G C27U C66U A70U C71U | -0.365
G1A U2G C71U | -0.218
G1A U2G C27U A43C C46U C66A A69G A70U C71U | -0.456
G1A U2G C27U C46U A70G C71U | -0.503
G1A U2G C46U C66A A70U | -0.109
G1A U2G C46U C66A A70G | -0.152
G1A U2G C27U C46U C66A A70G C71U | -0.203
G1A U2G C27U C46U C66U C71U | -0.21
G1A U2G C27U A43C C66A A69G A70G C71U | -0.472
G1A U2G G6A A43C C46U C66A A69G A70U C71U | -0.286
G1A U2G C27U A70G | -0.142
G1A U2G C27U A70U | -0.33
G1A U2G G6A C27U A43C C46U A70U | -0.215
G1A U2G G6A C27U A43C C46U A70G | -0.224
G1A U2G G6A A43C C46U A69G A70G C71U | -0.303
G1A U2G G6A C46U A70G C71U | -0.245
G1A U2G G6A C46U C71U | -0.247
G1A U2G G6A C27U A43C C46U | -0.242
